Hits are enriched below; roughly 2.3% of the tested compounds scored in any of these assays.
V1aR counter: activates human V1a receptor in oxytocin agonist counter-screen | P37288 | CHO-V1R cells, Fluo-8 calcium fluorescence, agonist mode; 0% DMSO, 100% 3 nM vasopressin | activation, % at 3 µM | 320,000 tested, 0.25% active;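 active means activation above the mean activation of all tested compounds plus 3 SD, per screening run, cut at about 20% in these data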;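 further: signal is peak over basal fluorescence ratio across a 100 second FLIPR read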
Target sequence (P37288 whole entry, looked up): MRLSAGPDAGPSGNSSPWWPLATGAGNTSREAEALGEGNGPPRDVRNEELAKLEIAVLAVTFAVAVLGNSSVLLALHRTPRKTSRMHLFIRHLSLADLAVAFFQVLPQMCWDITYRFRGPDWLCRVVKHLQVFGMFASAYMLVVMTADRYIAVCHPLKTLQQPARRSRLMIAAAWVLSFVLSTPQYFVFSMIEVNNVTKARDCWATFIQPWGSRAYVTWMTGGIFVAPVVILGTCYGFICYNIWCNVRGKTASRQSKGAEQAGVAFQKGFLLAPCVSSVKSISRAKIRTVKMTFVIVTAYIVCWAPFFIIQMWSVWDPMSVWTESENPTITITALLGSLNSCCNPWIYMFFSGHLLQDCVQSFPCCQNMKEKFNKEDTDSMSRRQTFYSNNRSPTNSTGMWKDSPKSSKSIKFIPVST
OXTR agonist: activates the human oxytocin receptor; P30559; CHO-OTR cells, Fluo-8 calcium fluorescence; normalized: DMSO 0%, oxytocin 100%; activation, % at 3 µM; 320,000 tested, 0.32% active; AID 2435;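 active means activation above the mean of all tested compounds plus 3 SD, cutoff set per screening run, cut at about 20% in these data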;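 further: peak over basal fluorescence ratio from a 100 s FLIPR kinetic read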
TAAR1 antagonist: antagonists of human TAAR1; Q96RJ0; CHO RD-HGA16 TAAR1, Fluo-8 calcium fluorescence, antagonist; inhibition, % at 3 µM; 360,000 tested, 1.5% active;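 active means inhibition above a per-plate cutoff, the mean inhibition of test compounds on that plate plus 3 SD, cut at about 49% in these data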;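 further: 0% = DMSO plus EC80 beta-PEA response and 100% = DMSO alone without agonist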
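Assay system: RD-HGA16 CHO cells with stable hTAAR1 and Gα16 / Reagent: EC80 β-phenethylamine stimulus / Doses: 3 µM, single point / Timing: dye loading 75 min at 37 °C, then 30 min room temperature / Measured by: Fluo-8 intracellular calcium dye fluorescence, real-time kinetic reads / Controls: vehicle wells and EC80 agonist wells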
OXTR potentiate: human OXTR potentiation; P30559; 320,000 tested, 0.061% active; activation, % at 3 µM; AID 2445; CHO-OTR cells, Fluo-8 calcium fluorescence, potentiator mode; 0% = oxytocin EC15, 100% = EC100;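 active means activation above that plate's cutoff, the mean activation of tested compounds plus 3 SD, cut at about 6.6% in these data, passing the limit was not always enough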;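 further: 100% uses oxytocin at 75 nM as the full agonist control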
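Assay system: CHO cell line stably expressing human OTR. Reagent: EC15 oxytocin agonist. Dosing: single dose, 3.0 µM nominal final compound concentration. Timing: compound 6 min at room temperature before oxytocin, 100 s read. Signal: kinetic Fluo-8 calcium fluorescence. Controls: oxytocin EC15 low and EC100 high.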
TAAR1 agonist: human TAAR1 agonism | Q96RJ0 | CHO RD-HGA16 TAAR1, Fluo-8 calcium fluorescence; vehicle wells 0%, saturating PEA agonist 100% | activation, % at 3 µM | 360,000 tested, 0.99% active | AID 624467;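 active means activation above the mean activation of all test compounds in the run plus 3 SD, cut at about 38% in these data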
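Signal – calcium-sensitive Fluo-8 signal, excitation 470-495, emission 515-575 nm · System – RD-HGA16 (CHO) cells co-expressing Gα16 and hTAAR1 · Incubation – 17-24 h seeding, 75 min 37 °C dye, 30 min RT · Compound dosing – 3 µM single concentration · Repeats – no replicates (n 1)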
Starred values were filed as active, the others as inactive; x = not tested or not shown.

SMILES | V1aR counter | OXTR agonist | TAAR1 antagonist | OXTR potentiate | TAAR1 agonist
Cn1c(=O)c2c(nc3n2CCCN3CCc2ccccc2)n(C)c1=O | 1.1 | 0.5 | -17.5 | -8.4 | 3.2
CC(=O)Nc1cccc(NC(=O)CSc2ncc(-c3ccc(Cl)cc3)n2Cc2ccco2)c1 | 11.3 | 12.7 | 84.6* | -22.5 | 17.9
N#CC1=C(N)Oc2cc(O)c(Cl)cc2C1c1ccccc1F (centres undefined) | 18.2 | 24.7* | 7.9 | -11.8 | 16.9
C#CCOCCOCCOCCNc1nc(N2CCN(C(=O)CCCCCCCCCCNC(=O)[C@H](CCCCN)n3cc(C[C@@H](C)CC)nn3)CC2)nc(N2CCN(C(=O)CCCCCCCCCCNC(=O)[C@H](CCCN=C(N)N)n3cc(C[C@@H](C)CC)nn3)CC2)n1 | 1.7 | 1.2 | x | 5.3 | x
COc1cc(N2CCCC2)c(OC)cc1/C=C1/NC(=S)NC1=O | 36.4* | 48.3* | 50.8* | -9.4 | 45.1*
CSc1ncnc2c1ccn2CC(=O)Nc1ccc(C)c(C)c1 | 1.9 | 0.9 | 14.3 | -2.0 | 43.2*
O=C(CCC(=O)OCc1ccc(C(=O)Oc2ccccc2)cc1)Nc1cccc2ccccc12 | 0.6 | -1.4 | 49.0* | -7.0 | 7.9
COc1cc(C(=O)COC(=O)c2cccs2)cc(OC)c1OC | 3.2 | 0.0 | 0.9 | 0.4 | 2.0
CCOc1ccc(-c2[nH]ncc2Oc2ccccc2OCC)c(O)c1 | 4.2 | 3.9 | 49.4* | -16.5 | 17.3
CCN(CC)S(=O)(=O)c1ccc2nc(NC(=O)c3ccco3)sc2c1 | 0.9 | 1.5 | 10.2 | -6.5 | 7.3
CC(C)=CCc1c(O)ccc(C(=O)Cc2ccccc2)c1O | 2.1 | 2.3 | 25.6 | -18.4 | 40.0*
CC(C)C(C)NC(=O)Cn1cnc2c(oc3ccccc32)c1=O (centres undefined) | 0.1 | 1.0 | -0.9 | -0.8 | 2.1
CCC(=O)Nc1nc(CC(=O)Nc2ccccc2OC)cs1 | 0.9 | -0.4 | -12.0 | -10.0 | 10.6
COCCNC(=O)CN1N=C(c2ccc(C)cc2)CCC1=O | 0.1 | -0.1 | 1.7 | 2.1 | 0.8
COc1ccccc1C1=CC(=O)CC(C)(C)C1=O | 1.2 | -0.3 | 14.1 | 0.0 | 1.8
CCC(C)Nc1nc(-c2ccc3c(c2)NC(=O)CO3)cs1 (centres undefined) | 0.6 | 0.9 | -26.6 | -2.1 | 4.5
COc1ccc(NC(=O)c2cc(-c3cc(F)ccc3OC(C)C)n[nH]2)c(C)c1 | x | x | 85.6* | x | 45.3*
COc1cccc(/C=C2\SC(=S)N(CCCC(=O)N(CCO)c3ccccc3)C2=O)c1 | 5.9 | 2.0 | 48.7* | -15.9 | 3.5
O=C(N/N=C/C=C/c1ccccc1[N+](=O)[O-])c1ccncc1 | 0.1 | -0.4 | 4.1 | -15.3 | 0.1
N#C/C(N=Nc1ccccc1O)=N\Nc1ccccc1O | 16.5 | 18.2 | 66.3* | -15.3 | 2.5
COc1ccc(C(=O)N2CCN(S(=O)(=O)c3ccc4c(c3)OCCO4)CC2)cc1 | x | x | -22.3 | x | 6.8
C[C@@H](O)CNC(=O)c1[nH]cnc1C(=O)Nc1ccc(CNC(=O)OC(C)(C)C)cc1 | x | x | 49.1* | x | 8.5
O=C(NNC(=S)Nc1ccccc1)c1ccc(O)cc1 | 0.6 | -0.4 | -9.7 | -10.4 | 0.5
COc1cc(/C=C(\C#N)c2nc3ccccc3[nH]2)cc(OC)c1O | 28.9* | 27.6* | 24.5 | -10.2 | 34.2
Cc1nc(C)c(C(=O)N/N=C/c2cc(Br)ccc2O)s1 | 2.9 | 3.1 | -11.7 | -2.0 | 3.2
SMILES | V1aR counter | OXTR agonist | TAAR1 antagonist | OXTR potentiate | TAAR1 agonist
CCCCN1C(=O)/C(=C/C=C2\N(C)c3ccccc3C2(C)C)SC1=S | 16.1 | 6.9 | x | -15.2 | x
CC(C)(C)C(=O)NC(=S)NNC(=O)c1ccncc1 | 0.0 | 0.0 | 13.8 | 8.1 | 0.8
O=C(c1ccc(CS(=O)(=O)c2ccc(Br)cc2)o1)N1CCN(c2ccc(F)cc2)CC1 | 3.6 | 0.6 | 52.4* | -9.0 | 3.1
O=C1CN(S(=O)(=O)c2ccccc2)CC(=O)N1CCc1ccccc1 | 1.3 | 0.1 | 12.3 | -11.7 | 9.2
O=C(CSc1nnnn1C1CC2CCC1C2)Nc1ccnc2ccccc12 (centres undefined) | 10.6 | 17.0 | 52.2* | -18.2 | 25.2
COc1ccc(OC)c2sc(Cl)nc12 | -0.7 | -1.5 | -18.8 | 2.7 | -0.9

Screening results: PubChem BioAssay, The Scripps Research Institute Molecular Screening Center
